From ChEMBL document CHEMBL4619720, “Synthesis and biological evaluation of new antioxidant and antiproliferative chalcogenobiotin derivatives for bladder carcinoma treatment” (Bioorg Med Chem, 2020)
Activity calls are given as the source filed them. The calls are words filed in the database; no cut-off is given here.

What was measured:
5637 [1] = assay: Antiproliferative activity against human 5637 cells assessed as inhibition of cell growth at 0.4 uM to 50 uM after 48 hrs by MTT assay; format: functional, cell-based
Outline: (§1)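 Human bladder carcinoma 5637 cells, grown in DMEM with 10% FBS at 37 °C under 5% CO2, were seeded at 2 × 10^4 cells/well and cultured 24 h. Medium was then replaced with compound in DMEM/FBS, DMSO ≤0.5%, for 24 or 48 h. MTT was added for 3 h, formazan dissolved in DMSO, and OD read at 492 nm. Inhibition % = [1 − Abs treated/Abs control] × 100; three independent experiments.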

5637 [2] = assay: Antiproliferative activity against human 5637 cells assessed as inhibition of cell growth at 0.4 uM to 50 uM after 24 hrs by MTT assay; format: functional, cell-based; outline: as §1
[3] = Antioxidant activity assessed as half life of GPx-like activity to decompose hydrogen peroxide at 55 uM measured for 20 mins by spectrophotometer method
[4] = Cytotoxicity against human leukocytes assessed as reduction in cell viability at 100 uM after 3 hrs by Trypan blue exclusion assay
Outline: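 Leukocytes isolated from heparinized venous blood of healthy donors, 2 × 10^6/mL. Incubated 3 h in Hank's buffer with 10% human plasma containing DMSO (0.5%), compounds (100 µM) or t-butyl hydroperoxide (1 mM) as positive control. Three independent experiments.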

5637 [5] = assay: Cell cycle arrest in human 5637 cells assessed as accumulation at G2/M phase at 12.5 uM after 24 hrs by propidium-iodide staining based flow cytometry; format: functional
Outline: (§2)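 5637 cells treated 24 h at 12.5 µM alongside untreated controls. DNA content measured by propidium iodide staining and flow cytometry. Triplicate treatments; analysis by two-way ANOVA with t-tests, p < 0.05.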

5637 [6] = assay: Antiproliferative activity against human 5637 cells assessed as inhibition of cell growth at 0.4 uM to 50 uM by MTT assay; format: functional, cell-based; details: TDE = time-dependent effect
Outline: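 5637 bladder carcinoma cells in DMEM/10% FBS at 37 °C, 5% CO2, log phase, seeded 2 × 10^4 per well for 24 h. Compound exposure 0.4–50 µM for 24 or 48 h, DMSO ≤0.5%. MTT (5 mg/mL in PBS) 3 h at 37 °C, formazan dissolved in DMSO, read at 492 nm. Inhibition % = [1 − Abs treated/Abs control] × 100; IC50 by nonlinear regression; three independent experiments.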

[7] = Antioxidant activity assessed as GPx-like activity to decompose hydrogen peroxide at 450 uM measured for 20 mins by spectrophotometer method; format: functional
Outline: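 GPx-mimic assay with thiophenol replacing glutathione. Ethanol, thiophenol 2.5 mM and compound (final 0–450 µM; t1/2 also taken at 55 µM) or DMSO blank, started with H2O2 2.3 mM. […] followed at 305 nm for 20 min. Ebselen and diphenyl diselenide at 55 µM as references; three independent experiments.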

[8] = Antioxidant activity assessed as inhibition of Fe(II)-induced lipid peroxidation after 30 mins by TBARS assay; format: functional
Outline: (§3)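 Lipid peroxidation system: phosphatidylcholine 0.4 mg, FeSO4 55 µM, Tris-HCl pH 7.4 and compound (final 0–200 µM), 30 min at 37 °C. Then acetic acid buffer pH 3.4 plus 0.22% thiobarbituric acid, 1 h at 100 °C, n-butanol extraction of pink chromogen. IC50 from concentration curves; α-tocopherol and diphenyl diselenide as references; three independent experiments.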

[9] = Antioxidant activity assessed as half life of DPPH radical scavenging activity at 500 uM for 180 mins measured every 30 mins relative to control; format: functional
Outline: (§4)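 Test compounds mixed with 0.3 mM DPPH in ethanol; single-point screen at 1 mM, time course at final 500 µM. Absorbance at 518 nm read every 30 min over 180 min. Positive controls were BHT (final 500 µM) and diphenyl diselenide (final 2 mM); t1/2 is the time to scavenge 50% of DPPH. DMSO vehicle; three independent experiments.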

[10] = Antioxidant activity assessed as inhibition of Fe(II)-induced lipid peroxidation at 200 uM after 30 mins by TBARS assay; format: functional; outline: as §3
[11] = Antioxidant activity assessed as DPPH radical scavenging activity at 1 mM for 180 mins measured every 30 mins relative to control; format: functional; outline: as §4
5637 [12] = assay: cells; details: Homo sapiens, 5637, 48 h
5637 [13] = assay: cells; details: Homo sapiens, 5637, 24 h
CHO-K1 [14] = assay: Cytotoxicity against CHOK1 cells assessed as inhibition of cell growth at 0.4 uM to 50 uM after 48 hrs by MTT assay; format: cell-based, Cricetulus griseus; details: chinese hamster, cho-k1, 48 h
Outline: (§5)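 CHO-K1 cells exposed to 0.4–50 µM for 24 and 48 h, then MTT reduction assay. Growth inhibition relative to control; IC50 by nonlinear regression; three independent experiments.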

CHO-K1 [15] = assay: Cytotoxicity against CHOK1 cells assessed as inhibition of cell growth at 0.4 uM to 50 uM after 24 hrs by MTT assay; format: cell-based, Cricetulus griseus; details: chinese hamster, cho-k1, 24 h; outline: as §5
[16] = Cytotoxicity against human leukocytes assessed as reduction in cell viability at 1 mM after 3 hrs by Trypan blue exclusion assay; details: 1000 µM
[17] = Cytotoxicity against CHOK1 cells assessed as inhibition of cell growth at 12.5 uM after 24 hrs by MTT assay relative to control; format: cell-based, Cricetulus griseus; details: chinese hamster, CHO-K1 cells; outline: as §5
[18] = Toxicity in Swiss mouse assessed as effect on alkaline phosphatase activity at 100 umol/kg, sc administration and measured for 7 days; format: organism-based; details: in vivo, 168 h
Outline: (§6)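 Adult male Swiss mice (25–30 g), n = 4 per group, given a single subcutaneous dose of 100 µmol/kg or DMSO 1 mL/kg. Monitored by closed-circuit TV for 168 h, with body weight, food and water intake recorded daily. Killed by decapitation at day 7; blood urea, creatinine, AST, ALT and alkaline phosphatase measured.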

[19] = Toxicity in Swiss mouse assessed as effect on alanine aminotransferase level at 100 umol/kg, sc administration and measured for 7 days; format: organism-based; details: in vivo, 168 h; outline: as §6
[20] = Toxicity in Swiss mouse assessed as increase in aspartate aminotransferase level in plasma at 100 umol/kg, sc administration and measured for 7 days; format: organism-based; details: in vivo, 168 h; outline: as §6
[21] = Toxicity in Swiss mouse assessed as creatinine level in plasma at 100 umol/kg, sc administration and measured for 7 days; format: organism-based; details: in vivo, 168 h; outline: as §6
[22] = Toxicity in Swiss mouse assessed as survival rate at 100 umol/kg, sc administration and measured for 7 days; format: organism-based; details: in vivo, 168 h; outline: as §6
[23] = Toxicity in Swiss mouse assessed as urea level in plasma at 100 umol/kg, sc administration and measured for 7 days; format: organism-based; details: in vivo, 168 h; outline: as §6
CHO-K1 [24] = assay: Cytotoxicity against CHOK1 cells assessed as inhibition of cell growth after 48 hrs by MTT assay relative to control; format: cell-based; details: Cricetulus griseus, CHO-K1, 48 h; outline: as §5
CHO-K1 [25] = assay: Cytotoxicity against CHOK1 cells assessed as inhibition of cell growth after 24 hrs by MTT assay relative to control; format: cell-based; details: Cricetulus griseus, CHO-K1, 24 h; outline: as §5
5637 [26] = assay: Cell cycle arrest in human 5637 cells assessed as accumulation at S-phase at 12.5 uM after 24 hrs by propidium-iodide staining based flow cytometry; format: functional; outline: as §2

**Q.** With `O=C1N[C@H]2[C@H](CS[C@H]2CCCCC(=O)OCCCC[Se]c2ccccc2)N1` as the compound, how does the inhibition 5637 [1] read?
**A.** Its inhibition is “inactive”.

**Q.** What about the inhibition 5637 [2] of the same compound?
**A.** The inhibition was “inactive”.

**Q.** Which results are given for `O=C1N[C@H]2[C@H](CS[C@H]2CCCCC(=O)OCCCC[Se]c2ccc(Cl)cc2)N1`?
**A.** inhibition 5637 [1]: inactive; inhibition 5637 [2]: inactive

**Q.** For `O=c1c2ccccc2[se]n1-c1ccccc1`, which T1/2 [3] is on record?
**A.** Its T1/2 is 56 min.

**Q.** With `Cc1ccc([Se]CCCCOC(=O)CCCC[C@@H]2SC[C@@H]3NC(=O)N[C@@H]32)cc1` as the compound, how does the inhibition 5637 [1] read?
**A.** Its inhibition is “inactive”.

**Q.** What about the inhibition 5637 [2] of the same compound?
**A.** Its inhibition is “inactive”.

**Q.** For `O=C1N[C@H]2[C@H](CS[C@H]2CCCCC(=O)OCCCCC[Te]c2ccccc2)N1`, which Activity [4] is on record?
**A.** The Activity was “Non-Toxic”.

**Q.** And the Activity 5637 [5]?
**A.** The Activity was “Active”.

**Q.** What about the inhibition 5637 [6] of the same compound?
**A.** Its inhibition is “Tde”.

**Q.** And the Activity [7]?
**A.** The Activity was “Active”.

**Q.** What about the IC50 [8] of the same compound?
**A.** The IC50 was 1.33 µM.

**Q.** And the T1/2 [9]?
**A.** The T1/2 was 23 min.

**Q.** And the inhibition [10]?
**A.** Its inhibition is “Active”.

**Q.** And the Activity [11]?
**A.** The Activity was 50%.

**Q.** What about the IC50 5637 [12] of the same compound?
**A.** The IC50 was 6.71 µM.

**Q.** And the IC50 5637 [13]?
**A.** Its IC50 is 7.63 µM.

**Q.** And the T1/2 [3]?
**A.** Its T1/2 is 38.9 min.

**Q.** What does the source list for `COc1ccc([Se]CCCCOC(=O)CCCC[C@@H]2SC[C@@H]3NC(=O)N[C@@H]32)cc1`?
**A.** inhibition 5637 [1]: inactive; inhibition 5637 [2]: inactive

**Q.** With `O=C(O)CCCC[C@@H]1SC[C@@H]2NC(=O)N[C@@H]21` [BIOTIN] as the compound, how does the Activity (CHO-K1 [14]) read?
**A.** The Activity was “Non-Toxic”.

**Q.** What about the Activity (CHO-K1 [15]) of the same compound?
**A.** Its Activity is “Non-Toxic”.

**Q.** What about the inhibition 5637 [1] of the same compound?
**A.** Its inhibition is “inactive”.

**Q.** And the inhibition 5637 [2]?
**A.** The inhibition was “inactive”.

**Q.** Which Activity [16] does the source give for `CC(C)(C)OO` [TERT-BUTYL HYDROPEROXIDE] here?
**A.** The Activity was “Toxic”.

**Q.** For `c1ccc([Se][Se]c2ccccc2)cc1`, which Activity [7] is on record?
**A.** Its Activity is “Active”.

**Q.** What about the IC50 [8] of the same compound?
**A.** The IC50 was 248 µM.

**Q.** What about the T1/2 [9] of the same compound?
**A.** The T1/2 was over 180 min.

**Q.** And the inhibition [10]?
**A.** The inhibition was “Active”.

**Q.** What about the T1/2 [3] of the same compound?
**A.** Its T1/2 is 120 min.

**Q.** For `CCCCCCC[Te]c1ccccc1`, which inhibition at 24 h, 12.5 µM [17] is on record?
**A.** The inhibition at 24 h, 12.5 µM was 50%.

**Q.** With `O=C1N[C@H]2[C@H](CS[C@H]2CCCCC(=O)OCCCC[Te]c2ccccc2)N1` as the compound, how does the Activity [18] read?
**A.** Its Activity is “Non-Toxic”.

**Q.** What about the Activity [19] of the same compound?
**A.** The Activity was “Non-Toxic”.

**Q.** What about the Activity [20] of the same compound?
**A.** Its Activity is “Toxic”.

**Q.** And the Activity [21]?
**A.** Its Activity is “Non-Toxic”.

**Q.** And the Activity [22]?
**A.** The Activity was “Non-Toxic”.

**Q.** And the Activity [23]?
**A.** Its Activity is “Non-Toxic”.

**Q.** And the Activity [4]?
**A.** Its Activity is “Non-Toxic”.

**Q.** And the IC50 (CHO-K1 [24])?
**A.** Its IC50 is 34.2 µM.

**Q.** What about the IC50 (CHO-K1 [25]) of the same compound?
**A.** Its IC50 is 70 µM.

**Q.** What about the Activity 5637 [26] of the same compound?
**A.** Its Activity is “Active”.

**Q.** And the inhibition 5637 [6]?
**A.** The inhibition was “Tde”.

**Q.** And the Activity [7]?
**A.** Its Activity is “Active”.

**Q.** And the IC50 [8]?
**A.** The IC50 was 5 µM.

**Q.** And the T1/2 [9]?
**A.** Its T1/2 is 18 min.

**Q.** What about the inhibition [10] of the same compound?
**A.** Its inhibition is “Active”.

**Q.** And the Activity [11]?
**A.** Its Activity is 50%.

**Q.** And the IC50 5637 [12]?
**A.** Its IC50 is 4.73 µM.

**Q.** What about the IC50 5637 [13] of the same compound?
**A.** The IC50 was 5.8 µM.

**Q.** And the T1/2 [3]?
**A.** Its T1/2 is 15.8 min.

**Q.** Which T1/2 [9] does the source give for `Cc1cc(C(C)(C)C)c(O)c(C(C)(C)C)c1` here?
**A.** The T1/2 was 20.7 min.

**Q.** With `Cc1c(C)c2c(c(C)c1O)CC[C@@](C)(CCC[C@H](C)CCC[C@H](C)CCCC(C)C)O2` [ALPHA-TOCOPHEROL] as the compound, how does the IC50 [8] read?
**A.** Its IC50 is 60.3 µM.

**Q.** And the inhibition [10]?
**A.** Its inhibition is “Active”.
